Experimental data as given in the RNAGym collection of RNA variant scans (doi:10.1126/science.aae0568).
This sample holds only a part of the variants without activity.

B1: tRNA (parent)
chain: GUUCCGUUGGCGUAAUGGUAACGCGUCUCCCUCCUAAGGAGAAGACUGCGGGUUCGAGUCCCGUACGGAACG

Variants of: B1
Experiment: yeast fitness relative to wild type (ratio to wild type); higher = fitter; tRNA-Arg(CCU), competitive growth, 37 C, YPD
Outline: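 Start and end populations of a pooled competition were compared by 100-nucleotide paired-end sequencing of gene amplicons. The Saccharomyces cerevisiae strains carried tRNA-Arg(CCU) gene variants at the native genomic locus, synthesised with a 3% per-site mutation rate at 69 sites, and competed in YPD at 37°C for 24 hours in six parallel replicates. Darwinian fitness relative to wild type was based on the change in genotype frequencies. Genotypes required ≥ 100 starting reads, and estimates < 0.5 were set to 0.5.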

| Variant | yeast fitness |
| --- | --- |
| GUUCUGUCGGCGUAAUGGUAACGCGUCUCCCUCCUAAGGAGAUGACUGCGGGUUCGAGUCCCGUAUGGAACG [C5U U8C A43U C66U] | ≤ 0.5 |
| GUUCUGUAGGCGUAAUGCUGACGCGUCUCCCUCCUAAGGAGAAGACUGCGGGUUCGAGUCCCGUACGGAACG [C5U U8A G18C A20G] | 0.537 |
| GUUCUGUCGGCGUAAUGGUAACGCGUCUCCCUCCUAAGGAGAUGACUGCGGGUUCGAGUCCCGUACGGAACG [C5U U8C A43U] | 0.703 |
| GUUCUGUGGGCGUAAUGGUAACGCGUCUCCCUCCUAAGGAGAAGACUGCGGGUUCGAGUCCCGUACGGAACG [C5U U8G] | 0.64 |
| GUUCUGUCGGCGUAAUGGUAACGCGUCUCCCUCCUAAGGAGAAGACUGCGGGUUCGAGUCCCGUACGGAACG [C5U U8C] | 1.07 |
| GUUCUGUUGGCGCAAUGGUCACGCGUCUCCCUCCUGAGGAGAAGACUGCGGCUUCGAGUCCCGUACGGAACG [C5U U13C A20C A36G G52C] | ≤ 0.5 |
| GUUCUGUUGGCGAAAUGCUAACGCGUCUCGCUCCUAUGGAGAAGAUUGCGGGUUCGAGUCCCGUACGGAACG [C5U U13A G18C C30G A37U C46U] | ≤ 0.5 |
| GUUCUGUUGGCGAAAUGGUAACGCGUCUCCCUCCUAAGGAGAAGACUGCGGGUUCGAGUCCCGUACGGAUCG [C5U U13A A70U] | 0.737 |
| GUUCUGUUGGCGAAAUGGUAACGCGUCUGCAUCCUAAGGAGAAGACUGCGGGUUCGAGUCUCGUACGGAACG [C5U U13A C29G C31A C61U] | ≤ 0.5 |
| GUUCUGUUGGCGAAAUGGUAACGCGUGUCCCUCCUAAGGAGAAGACUGCGGGUUCGAGUCCCGUACGGAACG [C5U U13A C27G] | 0.557 |
| GUUCUGUUGGCGAAAUGGUAACGCGUCUGCGUCCUAAGGAGAAGACUGCGGGUUCGAGUCCCGUACGGAACG [C5U U13A C29G C31G] | ≤ 0.5 |
| GUUCUGUUGGCGAAAUGGUAACGCGUCUGCAUCCUAAGGAGAAGACUGCGGGUUCGAGUCCCGUACGGAACG [C5U U13A C29G C31A] | 0.593 |
| GUUCUGUCGGCGUAAUGGUAACGCGUCUCCGUGUUAAGGAGAAGACUGCGGGUUCGAGUCCCGUACGAAACG [C5U U8C C31G C33G C34U G68A] | ≤ 0.5 |
| GUUCUGUUGGCGCAAUGGUUACGCGUCUCCCUCCUACGGAGAACACUGCGGGUUCGAGUCCCGUACGGAACG [C5U U13C A20U A37C G44C] | ≤ 0.5 |
| GUUCUGUAGGCGUAAUGGUAACGCGUCUCCCUCCUAAGGAGAAGACUGCGGGUUCGAGUCCCGUACGGCACG [C5U U8A A69C] | ≤ 0.5 |
| GUUCUGUCGGCGUAAUGGUGACGCGUCUCACUCCUAAGGAGAAGACUGCGGGUUCGAGUCUCGUACGGAACG [C5U U8C A20G C30A C61U] | 0.544 |
| GUUCUGUCGGCGUAAUGGUAACGCGUCUCCCUCCUGAGGGGAAGACUGCGGGUUCGAGUACCGUACGGAACG [C5U U8C A36G A40G C60A] | ≤ 0.5 |
| GUUCUGUUGGCGAAAUGGUAACGCGUCUCCCUCCUAAGGAGAAGACUGCGGGUUCGUGUCCCGUACGGAACG [C5U U13A A57U] | 0.573 |
| GUUCUGUCGGCGUAAUCGUAACGCGUCUCCAUCCUAAGGAGAAGACUGCGGGUUCGAGUCCCGUACGAAACG [C5U U8C G17C C31A G68A] | ≤ 0.5 |

| Variant | yeast fitness |
| --- | --- |
| GUUCUGGUGGCGUAAUGGUAACGCGUCUCCCUCCUAAGGAGAAGACUGCGGGUUCGAGUCCAGUACGGAACG [C5U U7G C62A] | ≤ 0.5 |
| GUUCUGUAGGCGUAAUGGUAACGCGUCUCCCUCCUAAGGAGAAGACUGCGGGUUCGAGGCCCGUACGGAACG [C5U U8A U59G] | ≤ 0.5 |
| GUUCUGUAGGCGUAAUGGUAACGCGUCUCCCUCCUAAGGAGAAGACUGCGGGUUCGUGUCCCGUACGGAACG [C5U U8A A57U] | ≤ 0.5 |
| GUUCUGUAGGUGUAAUGGUAACGCGUCUCCCUCCGAAGGAGAUGAGUGCGGGCUCGAGUCCCGUACGGCACG [C5U U8A C11U U35G A43U C46G U53C A69C] | ≤ 0.5 |
| GUUCUGUCGGGGUAUUGGUAACGCGUCUCCCUCCUAAGGAGAAGACUGUGAGUUCGAGUCCCAUACGGAACG [C5U U8C C11G A15U C49U G51A G63A] | ≤ 0.5 |
| GUUCUGUUGGCGAAAUGGUAACGCGUCUCCCUCCUAAGGAGAAGACUGCGGGUUCGAGUCCAGUACGGAACG [C5U U13A C62A] | 0.546 |
| GUUCUGUAGGCGUAAUGCUAACGCGUCUCCCUCCUAAGGAGAAGACUGCGGGUUCGAGUCCCGUACGGAACG [C5U U8A G18C] | 0.577 |
| GUUCUGUAGGCGUAAUGGUAACGCGUCUCCCUCCUAAGGAGAAGACUGCGGGUUCGAGUCCCGUACGGACCG [C5U U8A A70C] | 0.583 |
| GUUCUGUUGGCGCAAUGGUAACGGGCCUCCCUCCUCAGGAGAAGACUGCGGGUUGGUGUCCUGUACGGAACG [C5U U13C C24G U26C A36C C55G A57U C62U] | ≤ 0.5 |
| GUUCUGUAGGCGUAAUGGUAACGCGUCUCCCUCCUAAGGAGAAGAAUGCGGGUUCGAGUCCCGUACGGAACG [C5U U8A C46A] | ≤ 0.5 |
| GUUCUGUCGGGGUAUUGGUAACGCGUCUCCCUCCUUAAGAGAAGACUGCGGGUUCGAGUCUCGUACGGAUCG [C5U U8C C11G A15U A36U G38A C61U A70U] | 0.564 |
| GUUCUGUUGGCGCACUGGUAACGCGUCUCCCUCCUAAGGAGAAGACUGCGGGUUCGAGUCCCGUACGGAACG [C5U U13C A15C] | ≤ 0.5 |
| GUUCUGUCGGCGUCAUGGUAACGCGUCUCCCUCCUAAGGAGAAGACUGCGGGUUCGAGUCCCGUACGGAACG [C5U U8C A14C] | ≤ 0.5 |
| GUUCUGUUGGCGAAAUGGUAACGCGUCUCCCUCCUAAGGAGAGGGCUGCGGGUUCGAGUCCGGUACGGAACG [C5U U13A A43G A45G C62G] | ≤ 0.5 |
| GUUCUGUCGGCGUAAUGGUAACGCGUCUCCCUCCUGAGGAGAAGACUGCGGGUUCGAGUACCGUACGGAACG [C5U U8C A36G C60A] | ≤ 0.5 |
| GUUCUGUUGGCGAAGUGGUAACGCGUCUCCCUCCUAAGGAGAAGACUGCCGGUUCGGGUCCCGUACGGAACG [C5U U13A A15G G50C A57G] | 0.536 |
| GUUCUGUUGGCGAAAUGGUAAUGCGUCUCACUCCUAGGGACAAGAGUGCGGGUUCGAGUCCCGUACGGAACG [C5U U13A C22U C30A A37G G41C C46G] | ≤ 0.5 |
| GUUCUGUUGGCGAAAUGGUAACGCGUCUCCCUCCUAAGGAGAAGACUGCGGGUUCGACUCCCGUACGGAACG [C5U U13A G58C] | 0.63 |
| GUUCUGGUGGCGUAAUGGUAACGCCUCUCCCUCCUAAGAAGAAGACUGCGGGUUCGAGUCCCGUAUGGAACG [C5U U7G G25C G39A C66U] | ≤ 0.5 |
